Reference: ChEMBL document CHEMBL1123120, “Synthesis and structure-activity relationships of a new series of antiarrhythmic agents: 4,4-disubstituted hexahydro-3H-pyrido[1,2-c]pyrimidin-3-ones and related compounds” (J Med Chem, 1985)

Tests used:
[1] = system: Canis familiaris; experiment: Antiarrhythmic activity in Beagle dogs following i.v. administration; minimum effective dose to suppress ventricular ectopic rate >/=25% for a minimum duration of 10 min.; type: functional, Canis lupus familiaris, Heart; details: for minimal effective dose: Canis lupus familiaris, Heart, iv, 10 min, read-out: MED
Summary of the method: (§1)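 Beagles of either sex, pentobarbital 30 mg/kg i.v., had two-stage LAD coronary ligation; tested conscious about 24 h later if ectopic rate ≥130 beats/min, ectopic ≥75% of total rate, and controls within 10%. HCl salts given i.v. to at least two dogs: 5 mg/kg repeated every 15 min to 20 mg/kg max; if active, 1 mg/kg every 5 min to 6 mg/kg. Active means ectopic rate reduced ≥25% for ≥10 min.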

[2] = molecular target: Muscarinic acetylcholine receptor (Rattus norvegicus) (UniProt P08482+P08483+P08485+P08911+P10980); experiment: Muscarinic acetylcholine receptor binding affinity in rat brain homogenate by [3H]quinuclidinylbenzilate displacement compared to disopyramide.; type: tissue-based
Summary of the method: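 Whole male CD rat brain without cerebellum was homogenized and spun at 1000g. The supernatant was incubated with 0.15 nM [3H]QNB, with or without compound, 25 °C, 1 h. Three to six concentrations were run in triplicate, and IC50 came from log-probit analysis. Values are expressed as the ratio IC50(test)/IC50(disopyramide).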

[3] = system: Canis familiaris; experiment: Decrease in myocardial contractility was determined by monitoring the maximum rate of rise of ventricular pressure in 10 Beagle dogs at a dose of 10 mg/kg; type: functional, Canis lupus familiaris, Cardiac ventricle
[4] = system: Canis familiaris; experiment: Hemodynamic effect of 5 mg/kg of compound was assessed in Beagle dogs by decrease in mean arterial pressure; max dose administered was 50 mg/kg; type: functional, Canis lupus familiaris, Artery
Summary of the method: (§2)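 Dogs of either sex were anesthetized with pentobarbital 30 mg/kg i.v. plus 5 mg/kg, then stabilized 30 min. Compound was given via right femoral vein. Where mean antiarrhythmic dose exceeded 5 mg/kg: 5 mg/kg over 5 min every 15 min until MAP fell 50% or 50 mg/kg cumulative. Otherwise: 1 mg/kg/min every 5 min up to 10 mg/kg. MAP was electronically averaged, with baseline the mean of four 5-min readings.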

[5] = species: Canis familiaris; experiment: The mean effective dose to suppress ventricular ectopic rate >=25% for a minimum duration of 10 minutes was reported.; type: functional; details: Canis lupus familiaris, Cardiac ventricle, read-out: MED; summary of the method: as §1
[6] = species: Cavia porcellus; experiment: Antimuscarinic activity in guinea pig ileum; type: functional; details: read-out: pA2 (converted)
Summary of the method: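 Guinea pig ileum was held in modified Tyrode's gassed with 95% O2/5% CO2, pH 7.4, under 0.5 g tension and equilibrated 30 min. A cumulative acetylcholine curve was run, the tissue rinsed 10 min, and the curve repeated with antagonist at four concentrations at quarter-log steps. pA2 by Van Rossum; if noncompetitive, −log of the concentration cutting maximal response 50%. At least four experiments were run.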

[7] = system: Canis familiaris; experiment: Hemodynamic effect of 5 mg/kg of compound was assessed in Beagle dogs by decrease in mean arterial pressure; max dose administered was 35 mg/kg; type: functional, Canis lupus familiaris, Artery; summary of the method: as §2
[8] = system: Canis familiaris; experiment: Hemodynamic effect of 1 mg/kg of compound was assessed in Beagle dogs by decrease in mean arterial pressure; max dose administered was 10 mg/kg; type: functional, Canis lupus familiaris, Artery; summary of the method: as §2
[9] = system: Canis familiaris; experiment: Hemodynamic effect of 5 mg/kg of compound was assessed in Beagle dogs by decrease in mean arterial pressure; max dose administered was 29 mg/kg; type: functional, Canis lupus familiaris, Artery; summary of the method: as §2

Compound: CCC1NC(=O)C(CCN(C(C)C)C(C)C)(c2ccccc2)C2CCCCN12 (centres undefined)
- minimal effective dose [1]: 6 mg/kg
- Muscarinic receptor affinity [2]: 0.0909

Compound: CC1=NC(=O)C(CCN(C(C)C)C(C)C)(c2ccccc2)C2CCCCN12 (centres undefined) [ACTISOMIDE]
- Decrease [3]: 14%
- Decrease in MAP [4]: 3%
- MED [1]: 10 mg/kg
- minimal effective dose [1]: 9 mg/kg
- minimal effective dose [5]: 9.1 mg/kg
- Kb [6]: 13.2 µM

Compound: CC(C)N(CC[C@]1(c2ccccc2)C(=O)N(C)CN2CCCC[C@@H]21)C(C)C
- minimal effective dose [1]: 7.5 mg/kg

Compound: CC(C)N(CCC1(c2ccccc2)C(=O)N=CN2CCCCC21)C(C)C (centres undefined)
- MED [1]: 10 mg/kg
- minimal effective dose [1]: 20 mg/kg

Compound: CC(C)N(CCC1(c2ccccc2)C(=O)NCN2CCCCC21)C(C)C (centres undefined)
- Decrease in MAP [7]: 54%
- minimal effective dose [5]: 6 mg/kg
- Muscarinic receptor affinity [2]: 0.0769

Compound: CC(C)N(CCC1(c2ccc(-c3ccccc3)cc2)C(=O)NCN2CCCCC21)C(C)C (centres undefined)
- minimal effective dose [1]: 5 mg/kg
- Muscarinic receptor affinity [2]: 0.0625

Compound: CC(C)N(CCC1(c2ccccc2)C(=O)N=C(c2ccccc2)N2CCCCC21)C(C)C (centres undefined)
- minimal effective dose [1]: 1 mg/kg
- Muscarinic receptor affinity [2]: 0.25

Compound: CC(C)N(CCC1(c2ccccc2)C(=O)NC(C)N2CCCCC21)C(C)C (centres undefined)
- Decrease [3]: 21%
- Decrease in MAP [8]: 4%
- minimal effective dose [1]: 2.5 mg/kg
- minimal effective dose [5]: 2.5 mg/kg
- Kb [6]: 60.3 µM
- Muscarinic receptor affinity [2]: < 0.05

Compound: CC(C)N(CCC(C(N)=O)(c1ccccc1)c1ccccn1)C(C)C (centres undefined) [DISOPYRAMIDE]
- Decrease [3]: 56%
- Decrease in MAP [9]: 57%
- minimal effective dose [1]: 10 mg/kg
- minimal effective dose [5]: 10 mg/kg
- Kb [6]: 0.891 µM
- Muscarinic receptor affinity [2]: 1

Compound: CC(C)N(CC[C@]1(c2ccccc2)C(=O)N[C@@H](C)N2CCCC[C@@H]21)C(C)C
- minimal effective dose [1]: 10 mg/kg
- Muscarinic receptor affinity [2]: 0.0434

Compound: CC(C)N(CCC1(c2ccccc2Cl)C(=O)N=CN2CCCCC21)C(C)C (centres undefined)
- minimal effective dose [1]: 15 mg/kg
- Muscarinic receptor affinity [2]: 0.0125

Compound: CC(C)N(CCC1(c2ccccc2)C(=O)NC(c2ccccc2)N2CCCCC21)C(C)C (centres undefined)
- minimal effective dose [1]: 4 mg/kg
- Muscarinic receptor affinity [2]: 0.0434

Compound: CC(C)N(CCC1(c2ccc(-c3ccccc3)cc2)C(=O)N=CN2CCCCC21)C(C)C (centres undefined)
- Decrease in MAP [8]: 27%
- minimal effective dose [1]: 2.5 mg/kg
- minimal effective dose [5]: 2.5 mg/kg
- Muscarinic receptor affinity [2]: 0.02

Compound: CCC1=NC(=O)C(CCN(C(C)C)C(C)C)(c2ccccc2)C2CCCCN12 (centres undefined)
- minimal effective dose [1]: 12.5 mg/kg
- Muscarinic receptor affinity [2]: 0.0625

Compound: CC(C)N(CCC1(c2ccccc2Cl)C(=O)NCN2CCCCC21)C(C)C (centres undefined)
- minimal effective dose [1]: 7.5 mg/kg
- Muscarinic receptor affinity [2]: < 0.01
